Shown is part of a subset that was picked to be rich in hits.
Avidin bead fluor: green autofluorescence of compounds with avidin beads – biophysical, 488/530 nm, flow cytometry, artefact control, profiling panel. compound fluorescence 488/530 nm; stronger effect = higher value. fluorescence (KMESF) at 10 µM. 220,000 compounds, 0.38% hits; in the data active = fluorescence above about 47
ABCG2 inh: ABCG2 efflux pump inhibitors, primary screen, multiplex with ABCB1, IgMXP3 cells, flow cytometry; Broad substrate specificity ATP-binding cassette transporter ABCG2 (Homo sapiens), Q9UNQ0; 190,000 compounds, 0.1% hits; AID 1325, 2008; JC-1 efflux; inhibition, % at 6.6 µM;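 active = inhibition above 80%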;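 note: 0% = DMSO and 100% = nicardipine control wells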
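test system = two drug-resistant human cell lines, ABCG2 and ABCB1 | amount = 3 million cells/mL final, two lines in 1:1 ratio | reagent = JC-1 transporter substrate | doses = one concentration, 6.6 µM final | incubation = 10 min at 25 °C | signal = flow cytometric JC-1 green MFI at 530 nm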
PKD1 kinase inh: inhibitors of human PKD1 kinase, biochemical, fluorescence polarization; Serine/threonine-protein kinase D1 (Homo sapiens), Q15139; PKD1 kinase fluorescence polarization assay; inhibition, % (concentration not given with the values); 200,000 compounds, 0.056% hits; AID 797, 2007
GSH bead fluor: compound fluorescence on glutathione beads, profiling panel, artefact control, biophysical, 488/530 nm, flow cytometry | GSH beads flow cytometry, compound fluorescence 488/530 nm; stronger effect = higher value | fluorescence (KMESF) at 10 µM | 190,000 compounds, 0.25% hits | AID 1776, 2009; in the data active = fluorescence above about 89;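 note: glutathione beads carrying GST-tagged Bcl family fusion proteins plus one bare bead set; values are compound well signal with DMSO vehicle wells as background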
ABCB1 inh: ABCB1 efflux pump inhibitors, primary screen, cell-based, multiplex, flow cytometry, ABCG2 counter-screen; CCRF-Adr cells, JC-1 efflux; inhibition, % at 6.6 µM; 190,000 compounds, 0.067% hits; in the data active = inhibition above about 40%;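 note: 0% = vehicle and 100% = reference inhibitor; higher value means more JC-1 retained so stronger ABCB1 efflux block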
Target sequence (P08183 whole entry, looked up): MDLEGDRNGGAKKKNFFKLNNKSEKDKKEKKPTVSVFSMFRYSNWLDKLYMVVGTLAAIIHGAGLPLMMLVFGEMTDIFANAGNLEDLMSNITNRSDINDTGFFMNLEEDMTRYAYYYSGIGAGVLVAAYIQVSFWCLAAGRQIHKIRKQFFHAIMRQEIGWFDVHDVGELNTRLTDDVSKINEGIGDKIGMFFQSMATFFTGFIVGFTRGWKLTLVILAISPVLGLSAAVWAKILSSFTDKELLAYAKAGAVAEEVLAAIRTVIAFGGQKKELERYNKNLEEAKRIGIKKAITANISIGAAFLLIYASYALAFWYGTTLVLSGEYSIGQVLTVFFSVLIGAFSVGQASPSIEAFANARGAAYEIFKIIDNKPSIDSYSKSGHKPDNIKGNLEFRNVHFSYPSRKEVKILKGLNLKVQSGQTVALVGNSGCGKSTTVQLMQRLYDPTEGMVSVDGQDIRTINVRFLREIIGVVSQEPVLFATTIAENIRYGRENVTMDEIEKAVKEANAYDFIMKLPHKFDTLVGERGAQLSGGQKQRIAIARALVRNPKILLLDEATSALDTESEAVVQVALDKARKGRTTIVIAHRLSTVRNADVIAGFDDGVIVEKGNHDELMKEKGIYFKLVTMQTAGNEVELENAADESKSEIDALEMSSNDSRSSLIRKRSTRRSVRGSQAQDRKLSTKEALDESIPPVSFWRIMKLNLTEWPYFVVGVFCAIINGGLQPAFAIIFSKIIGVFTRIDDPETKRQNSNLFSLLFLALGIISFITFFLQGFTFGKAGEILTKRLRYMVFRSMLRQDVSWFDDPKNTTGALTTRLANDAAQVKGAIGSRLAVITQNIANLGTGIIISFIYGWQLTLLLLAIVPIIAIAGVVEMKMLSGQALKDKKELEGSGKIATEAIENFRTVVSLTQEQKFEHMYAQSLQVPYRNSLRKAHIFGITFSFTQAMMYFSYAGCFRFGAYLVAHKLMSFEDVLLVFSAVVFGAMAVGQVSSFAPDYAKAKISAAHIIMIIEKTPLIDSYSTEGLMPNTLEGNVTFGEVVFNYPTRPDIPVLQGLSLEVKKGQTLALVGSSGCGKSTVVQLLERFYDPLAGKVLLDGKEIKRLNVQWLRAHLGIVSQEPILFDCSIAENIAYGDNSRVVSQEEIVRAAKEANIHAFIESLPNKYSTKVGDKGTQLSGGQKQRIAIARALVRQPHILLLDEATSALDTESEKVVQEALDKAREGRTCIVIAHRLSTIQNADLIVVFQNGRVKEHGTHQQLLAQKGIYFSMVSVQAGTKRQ
Lmaj promast: Leishmania major promastigote growth inhibition, primary screen | 200,000 compounds, 9% hits | Leishmania major promastigotes, resazurin fluorescence viability | AID 1063, 2008 | inhibition, % at 10 µM;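 note: promastigotes grown with compound for 44 hours at 28 °C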
Active calls of the source: *; . = no result given. Cut-off read from the data, not from the text of the source, unless noted: active = inhibition above about 50%; inactive = the rest.

SMILES	Avidin bead fluor	ABCG2 inh	PKD1 kinase inh	GSH bead fluor	ABCB1 inh	Lmaj promast
Cc1nc(CSc2nc3[nH]ncc3c(=O)n2-c2ccccc2)cs1	1	2	1	43	0	20
CC(C)NC(=O)C1CCN(C2CCN(Cc3nc4ccccc4s3)CC2)CC1	11	1	-6	15	0	86*
c1ccc2c(NCC3CCCO3)nc(N3CCCCC3)nc2c1 (centres undefined)	10	1	1	10	0	67*
CCN1CCN(CCNC(=O)C2CCCN(Cc3nc(-c4cccc(Cl)c4)oc3C)C2)CC1 (centres undefined)	23	4	-1	16	1	94*
CCOc1ccc(NC(=O)CN2CCC(n3cnc4cc(F)ccc43)CC2)cc1	9	24	1	11	2	45
CCOc1ccc(C(=O)N[C@H](C(=O)Nc2cccc(S(=O)(=O)N3CCCCC3)c2)C(C)C)cc1	4	4	-5	7	8	97*
COc1ccc(C2NC(=O)C(C)S2)cc1 (centres undefined)	51*	1	0	10	0	-3
CC(=O)c1ccc(NS(=O)(=O)c2ccccc2)cc1	49*	1	-8	28	0	8
CCCN(CCC)C(=S)NC(=O)c1ccc(Cl)cc1Cl	10	2	1	13	0	1
COc1ccc(C)cc1S(=O)(=O)N(CC(N)=O)Cc1ccccc1	9	3	-3	18	0	-4
c1ccc2sc(Nc3nc4cc5c(cc4s3)OCO5)nc2c1	8	-8	3	4	-1	90*
CCN(CC)Cc1c(O)ccc2occ(C(=O)c3ccc(OC)cc3)c12	6	0	-11	22	0	88*
CCOc1cc(S(=O)(=O)NCCN2CCOCC2)c(C)cc1C	7	0	-7	19	0	1
CN(C)c1ccc(C(CNC(=O)c2ccc(C#N)cc2)c2c[nH]c3ccccc23)cc1 (centres undefined)	3	-7	10	10	-1	24
Cc1cccc(-n2c(SCc3cc(=O)n4c(C)cccc4n3)nc3[nH]ncc3c2=O)c1	10	9	4	31	17	96*
CCn1nnc(NC(=S)NC(=O)c2ccc(-c3cccc(Cl)c3)o2)n1	3	.	.	.	.	.
O=C(N/N=C\c1ccc(-c2ccc([N+](=O)[O-])cc2)o1)c1ccc2c(c1)OCO2	15	-1	4	17	0	-2
CC(C)C(=O)Nc1nnc(CSCc2ccccc2F)s1	7	9	-6	34	0	91*
Oc1ccccc1/C=N/Nc1nccnc1Cl	8	.	9	34	4	98*
Fc1ccc(/C=N/NC(=S)Nc2ccc(Cl)cc2)cc1F	12	4	-3	21	0	-8
CC1CCCC(NC(=O)CCCn2c(=O)[nH]c3cc(Cl)ccc3c2=O)C1C (centres undefined)	100*	1	-7	36	0	0
COc1cc(/C=c2\sc3nc(-c4ccncc4)nn3c2=O)ccc1OC(C)=O	14	36	2	19	-1	5
O=C(Nc1c(Cl)cccc1Cl)c1cc(=O)n(Cc2ccccc2)c(=O)[nH]1	32	-1	5	18	0	-6
C/C(=N/NC(=O)c1ccco1)c1cccc(NC(=O)c2ccc(C)o2)c1	4	1	-4	21	0	66*
COc1ccc(OCC(O)Cn2c(=N)n(Cc3ccccc3)c3ccccc32)cc1 (centres undefined)	17	0	4	23	1	101*
SMILES	Avidin bead fluor	ABCG2 inh	PKD1 kinase inh	GSH bead fluor	ABCB1 inh	Lmaj promast
Cc1ccc(Oc2nc3ccccc3n3c(C)nnc23)c(C)c1	4	3	1	35	0	-2
Cc1ccccc1Cn1c(=N)n(CC(=O)c2ccco2)c2ccccc21	15	1	-14	7	1	86*
C/C(=N\N=C(N)N)c1cccc(Cl)c1	10	0	-2	15	0	9
CC(=O)Nc1nonc1-c1nc2ccccc2n1Cc1nnc(C)o1	6	0	-4	18	0	-6
CN1CCN(Cc2nc3ccccc3c(=O)n2Cc2nc(-c3ccc4ccccc4c3)cs2)CC1	11	0	0	21	0	100*
Cc1ccc(CNC(=O)CN2C(=O)C3(OCCCO3)c3ccccc32)cc1	30	2	-8	13	1	1
COc1ccc(C(=O)Nc2ccc(-c3nnn(CC(=O)NCc4ccco4)n3)cc2)cc1	8	.	.	.	.	.
CCOC(=O)C1(Cc2cccc(F)c2)CCN(Cc2ccc(COC)o2)CC1	7	.	.	.	.	.
COc1ccc(N=CC2=C(Nc3ccc(OC)cc3)c3c(C)nn(-c4ccccn4)c3CC2)cc1	.	.	-3	.	.	100*
COc1ccc(-n2cnc3c(sc4nc(N5CCOCC5)c5c(c43)CCCC5)c2=O)cc1	9	2	-5	21	1	87*
O=C(c1ccc(F)cc1)N1CCN(c2ccc([N+](=O)[O-])c(N3CCOCC3)c2)CC1	16	12	-11	9	2	57*
COc1cc(OC)c(NC(=O)c2c(-c3ccccc3)noc2C)cc1Cl	15	13	-6	29	0	94*
COc1cccc(-n2c(CN3CCN(c4cccc(C)c4)C(C)C3)nc3ccc([N+](=O)[O-])cc3c2=O)c1 (centres undefined)	12	8	-3	6	3	66*
C=CCc1cc(Cl)ccc1OCCOCCNC(C)CC (centres undefined)	6	2	-4	23	0	90*
CN(CCOc1ccccc1)C(=O)c1cc([N+](=O)[O-])cc([N+](=O)[O-])c1	8	3	-3	17	1	26
CCOC(=O)N1CCN(C(=O)CC(C(=O)N2CCc3ccccc32)n2ccnc2)CC1 (centres undefined)	16	0	-6	23	0	83*
O=[N+]([O-])c1ccc(Cc2nnc(-c3ccccc3Cl)o2)cc1	8	7	-3	23	1	17
Cc1cccc(NC(=O)/C(C#N)=C\c2cc(C)n(-c3ccc(C(=O)O)cc3)c2C)c1	9	8	-3	13	1	-8
CCOc1ccc(/C=N/Nc2cc(=O)n(C)c(=O)n2C)cc1	17	9	-9	4	12	71*
O=C(CNC(=O)c1ccc(Cl)cc1Cl)Nc1ccc(F)cc1	10	.	.	.	.	.
Cc1cc(N2CCCC2)nc(N2C3CCC2CC(O)(c2ccc(F)cc2)C3)n1 (centres undefined)	11	2	4	17	2	27
CCC1CCCCN1Cc1ccc(CNS(=O)(=O)c2ccc3c(c2)oc(=O)n3C)o1 (centres undefined)	23	10	-6	8	6	98*
